Results reported in PubChem BioAssay.
Records with an inconclusive call do not appear. Activity calls are given as the source filed them.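 Rule for the calls, unless noted: active = inhibition over a set limit, the all-compound mean plus 3 SD, in both replicate runs; inconclusive = over that limit in just one replicate run; inactive = at or under that limit in both runs.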

Assays:
[1] = OD615 S. cerevisiae growth inhibition, permissive medium, pilot counter-assay, permissive growth control for S. cerevisiae lifespan shortening project (AID 705;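 active = growth inhibition above 25% in both replicates, a cutoff set 3 SD above the mean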); conditions: OD615, 24 h, at 10 µM, hits give high values
In short: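 Material: engineered DeaD yeast; compound dosing: one dose 10 µM, DMSO 0.25% final; measure: yeast growth inhibition indicated by reduced 24 h OD615; detection: OD615 turbidity read; incubation: cells pre-grown 4 h, then 24 h compound exposure, 30 °C humidified; medium: permissive synthetic complete medium with raffinose and galactose carbon sources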

[2] = Restrictive medium S. cerevisiae growth inhibition, OD615, pilot screen of yeast lifespan reduction project, restrictive growth control (AID 706;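 active = growth inhibition above a set limit, 3 SD over mean compound inhibition, in both replicates, cut at about 43% in these data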;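 note: modified DeaD lifespan yeast strain shifted to restrictive glucose medium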); conditions: OD615, 48 h, at 10 µM, hits give high values
In short: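 material = engineered S. cerevisiae DeaD strain | medium = glucose-based CSMM-D restrictive medium | times = 4 h pre-incubation, 48 h exposure at 30 °C | technique = OD615 absorbance reading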

[3] = viability gain of MRP-1-high H69AR cells under doxorubicin, pilot screen, MRP-1 activator project, CellTiter-Glo, duplicate (AID 807;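 active = viability increase at or above a cutoff of the median across tested compounds plus 3 SD, cut at about 8.5% in these data, passing the limit was not always enough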;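 note: compound pretreatment 18-22 h then 72 h combined with doxorubicin; 0% = doxorubicin alone and 100% = vehicle without doxorubicin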); conditions: H69AR viability with doxorubicin, CellTiter-Glo luminescence; at 10 µM; hits give high values
[4] = growth suppression of beta-catenin knockout HCT116, pilot screen, human colon tumor cells (AID 823;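 active = cell viability at or below a set limit in both duplicate runs, the limit being the all-compound median minus 4 SD, cut at about 23% in these data, passing the limit was not always enough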;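 note: 0% = wells killed by 20 µM Hyamine and 100% = untreated DMSO cell wells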); conditions: CellTiter-Glo, 60 h, at 10 µM, hits give low values
[5] = growth suppression of PTEN-deleted HCT116, pilot screen, cell-based, HCT116 clonal line, CellTiter-Glo (AID 824;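 active = viability at or below 27.92% in each of two runs, the all-compound median minus 4 SD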;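 note: 0% = 20 µM Hyamine control and 100% = vehicle cell control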); conditions: 60 h, at 10 µM, hits give low values
[6] = inhibitors of the yeast RAM network, pilot screen, dse1pr::URA3 reporter, 5-FOA selection (AID 869);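 note: 0% = DMSO wells with no growth and 100% = 10 µM 1-NA-PP1 with full growth; RAM network block rescues cells from 5-FOA so hits raise OD615 growth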; conditions: S. cerevisiae dse1pr::URA3 5-FOA growth, OD615, 2 d; at 10 µM; hits give high values; strain carries analog-sensitive mutant Cbk1 kinase
[7] = RAM signaling pathway blockade in yeast – S. cerevisiae, Pdr1DBD-CYC8 efflux-inhibited sensitized strain, primary screen (AID 1298;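 active = RAM network inhibition above 8.4% in each of two replicates, 3 SD over the compound average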;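 note: 0% = DMSO untreated cells without growth and 100% = 10 µM 1-NA-PP1 full growth; higher means more yeast growth rescued from 5-FOA killing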); conditions: S. cerevisiae cbk1-as DSE1-URA3 strain, 5-FOA growth OD615, 2 d; at 50 µM; hits give high values

CC1CCC(NC(=O)c2cc3c(=O)n(C)c4ccccc4c3n2C)CC1 (configuration not stated)
inactive: growth inhibition [1] -12.8% | growth inhibition [2] -9.28% | viability increase [3] -4.41% | viability [4] 76.8% | viability [5] 66% | inhibition [6] 2.25% | RAM network inhibition [7] 4.58%

COc1ccc(C2CC(c3ccc(Cl)cc3)n3nc(N)nc3N2)cc1 (configuration not stated)
inactive: growth inhibition [1] -5.72% | growth inhibition [2] 10.7% | viability increase [3] 2.46% | viability [4] 100% | viability [5] 95.1% | inhibition [6] 3.23% | RAM network inhibition [7] 4.44%

COc1ccc(C2=NOC(C(=O)Nc3cc(C)nn3-c3ccccc3)C2)cc1OC (configuration not stated)
inactive: growth inhibition [1] -14.9% | growth inhibition [2] -31.2% | viability increase [3] -0.06% | viability [4] 103% | viability [5] 97.1% | inhibition [6] 1.11% | RAM network inhibition [7] 1.36%

CN(C(=O)c1ccc(=O)[nH]c1)C1(C(=O)NC2CCCCC2)CCCCC1
inactive: growth inhibition [1] -7.84% | growth inhibition [2] -8.31% | viability increase [3] -0.61% | viability [4] 95.7% | viability [5] 101% | inhibition [6] 0.78% | RAM network inhibition [7] 1.66%

COc1cccc(-c2nc(CS(=O)(=O)CC(=O)NCc3ccccc3)c(C)o2)c1
inactive: growth inhibition [1] 6.62% | growth inhibition [2] 8.33% | viability increase [3] -0.84% | viability [4] 94.8% | viability [5] 88.1% | inhibition [6] 1.4% | RAM network inhibition [7] 3.28%

CCOC(=O)c1[nH]c(C)c(C(=O)NCCN2CCOCC2)c1C
inactive: growth inhibition [1] -3.9% | growth inhibition [2] -8.41% | viability increase [3] -1.39% | viability [4] 103% | viability [5] 97.7% | inhibition [6] 0.85% | RAM network inhibition [7] -0.87%

Nn1c(SC/C=C/c2ccccc2)nnc1-c1ccccn1
inactive: growth inhibition [1] -5.81% | growth inhibition [2] -10% | viability increase [3] -0.88% | viability [4] 103% | viability [5] 95.1% | inhibition [6] -0.5% | RAM network inhibition [7] -2.02%

CCCC1(C(=O)O)NC(c2ccccc2O)C2C(=O)N(Cc3ccccc3)C(=O)C21 (configuration not stated)
inactive: growth inhibition [1] 7.11% | growth inhibition [2] 6.84% | viability increase [3] -1.02% | viability [4] 97.5% | viability [5] 90.8% | inhibition [6] 0.45% | RAM network inhibition [7] 0.88%

CCc1nnc(NC(=O)CSc2nccn2-c2cccc(C)c2C)s1
inactive: growth inhibition [1] 2.46% | growth inhibition [2] 32.5% | viability increase [3] -5.37% | viability [4] 46.2% | viability [5] 42.9% | inhibition [6] 0.935% | RAM network inhibition [7] 1.37%

COc1ccc(CNC(=O)c2cnc3scc(C)n3c2=O)cc1
inactive: growth inhibition [1] -13.9% | growth inhibition [2] -6.35% | viability increase [3] 3.79% | viability [4] 102% | viability [5] 93.8% | inhibition [6] 0.925% | RAM network inhibition [7] 11.9%

N#Cc1ccccc1N=C1CCCN1Cc1ccccc1
inactive: growth inhibition [1] -3.08% | growth inhibition [2] 9.46% | viability increase [3] 0.25% | viability [4] 88.8% | viability [5] 95.2% | inhibition [6] 0.63% | RAM network inhibition [7] 4.48%

Cc1cnc(C(=O)OCC(=O)Nc2cccc(Cl)c2)cn1
inactive: growth inhibition [1] -0.055% | growth inhibition [2] 1.48% | viability increase [3] -3.1% | viability [4] 92.5% | viability [5] 92.3% | inhibition [6] 0.405% | RAM network inhibition [7] 0.67%

CCc1ccc(NC(=O)CSc2nc3c(c(=O)n(C)c(=O)n3C)n2C)cc1
inactive: growth inhibition [1] 3.77% | growth inhibition [2] -8% | viability increase [3] -1.41% | viability [4] 91.8% | viability [5] 94.6% | inhibition [6] 1.03% | RAM network inhibition [7] 0.68%

CCc1cc(C(=O)Nc2ccccc2)cs1
inactive: growth inhibition [1] -8.2% | growth inhibition [2] 4.65% | viability increase [3] -0.18% | viability [4] 82.8% | viability [5] 90.9% | inhibition [6] 2.13% | RAM network inhibition [7] -2.13%

COc1ccc(C)cc1NC(=O)c1cc2c(CO)cnc(C)c2oc1=N
inactive: growth inhibition [1] -16.1% | growth inhibition [2] -10.5% | viability increase [3] -0.06% | viability [4] 97.5% | viability [5] 89.7% | inhibition [6] 1.31% | RAM network inhibition [7] 0.63%

N=c1c2c3c(sc2nc2n1CCCCC2)CCCCC3
inactive: growth inhibition [1] -5.75% | growth inhibition [2] -13.7% | viability increase [3] -5.46% | viability [4] 67.7% | viability [5] 71.7% | inhibition [6] 0.715% | RAM network inhibition [7] 5.69%

CCOC(=O)N1CCN(CC(=O)Nc2cc(OCC)ccc2OCC)CC1
inactive: growth inhibition [1] -8.3% | growth inhibition [2] -19.7% | viability increase [3] -6.22% | viability [4] 91.2% | viability [5] 93.8% | inhibition [6] 2.08% | RAM network inhibition [7] 7.52%

O=C(Nc1nccs1)C1CCCN(S(=O)(=O)c2cccc3cccnc23)C1 (configuration not stated)
inactive: growth inhibition [1] -3.46% | growth inhibition [2] 11.8% | viability increase [3] -1.85% | viability [4] 71.2% | viability [5] 68.6% | inhibition [6] 1.6% | RAM network inhibition [7] 4.95%

CCN=C(NCC)SC1CC(=O)N(c2cccc(OC)c2)C1=O (configuration not stated)
inactive: growth inhibition [1] 5.98% | growth inhibition [2] 1.56% | viability increase [3] -1.43% | viability [4] 101% | viability [5] 94.6% | inhibition [6] 0.04% | RAM network inhibition [7] 7.47%

O=C(c1cc(-c2ccc(O)cc2)on1)N1CCc2ccccc2C1
inactive: growth inhibition [1] -16.4% | growth inhibition [2] 15.6% | viability increase [3] -4.4% | viability [4] 93% | viability [5] 91.1% | inhibition [6] 0.875% | RAM network inhibition [7] -2.87%

CCNc1cc2oc(=O)c(CN3CCOCC3)c(C)c2cc1C
inactive: growth inhibition [1] 4.16% | growth inhibition [2] 6.97% | viability increase [3] -1.46% | viability [4] 91% | viability [5] 94.5% | inhibition [6] 2.04% | RAM network inhibition [7] 0.2%

CCCC(=O)Nc1cc(=O)n(C)c(=O)n1C
inactive: growth inhibition [1] -12.8% | growth inhibition [2] -4.53% | viability increase [3] -1.04% | viability [4] 103% | viability [5] 94.8% | inhibition [6] 0.76% | RAM network inhibition [7] -0.88%

Cn1c(CCNC(=O)C(C)(C)C)nc2ccccc21
inactive: growth inhibition [1] -4.42% | growth inhibition [2] -7.26% | viability increase [3] 0.98% | viability [4] 95.3% | viability [5] 98.5% | inhibition [6] 2.58% | RAM network inhibition [7] 4.43%

CC(=O)Oc1ccc(N2C(=O)C3C(C2=O)C2(C)C=CC3(C)O2)cc1 (configuration not stated)
active: growth inhibition [1] 95.1% | growth inhibition [2] 100%
inactive: viability increase [3] -1.26% | viability [4] 99% | viability [5] 98.4% | inhibition [6] 2.16% | RAM network inhibition [7] 0.09%

CC1=CS/C(=C(/C#N)C(=O)N2CCOCC2)N1c1ccccc1
inactive: growth inhibition [1] -2.33% | growth inhibition [2] 1.7% | viability increase [3] -1.17% | viability [4] 94.2% | viability [5] 94.7% | inhibition [6] 0.255% | RAM network inhibition [7] 0.92%

COc1ccc(C2C(C(=O)c3ccco3)=C(O)C(=O)N2Cc2cccnc2)cc1OC (configuration not stated)
inactive: growth inhibition [1] -4.18% | growth inhibition [2] 6.84% | viability increase [3] -3.78% | viability [4] 102% | viability [5] 98.7% | inhibition [6] 0.875% | RAM network inhibition [7] 0.66%

CC(C)Cn1c(CN2C(=O)c3ccccc3C2=O)nc2ccccc2c1=O
inactive: growth inhibition [1] -8.43% | growth inhibition [2] -9.18% | viability increase [3] -0.19% | viability [4] 98.4% | viability [5] 93.4% | inhibition [6] 3.54% | RAM network inhibition [7] 5.36%

C=CCNc1oc(Cc2cccc3ccccc23)nc1C#N
inactive: growth inhibition [1] -19.8% | growth inhibition [2] -9.46% | viability increase [3] -3.89% | viability [4] 107% | viability [5] 88% | inhibition [6] 1.04% | RAM network inhibition [7] 2.18%

CCN(CCNC(=O)CCCn1nc(C)n2c(cc3sccc32)c1=O)c1ccccc1
inactive: growth inhibition [1] -7.8% | growth inhibition [2] -4.82% | viability increase [3] 1.17% | viability [4] 97.2% | viability [5] 93% | inhibition [6] -0.2% | RAM network inhibition [7] 6.63%

COc1ccc(C)cc1NC(=O)CSc1nnc(-c2ccc(OC)c(OC)c2)n1N
inactive: growth inhibition [1] 3.19% | growth inhibition [2] 14% | viability increase [3] -1.57% | viability [4] 102% | viability [5] 98.9% | inhibition [6] 0.235% | RAM network inhibition [7] 7.82%

CC1CCCN(C(c2ccccc2)c2sc3ncnn3c2O)C1 (configuration not stated)
inactive: growth inhibition [1] -7.14% | growth inhibition [2] -1.14% | viability increase [3] 3.23% | viability [4] 96.6% | viability [5] 84.8% | inhibition [6] 2.16% | RAM network inhibition [7] 4.56%

Cn1c(=O)oc2cc(S(=O)(=O)N3CCC(C(=O)NCc4cccs4)CC3)ccc21
inactive: growth inhibition [1] -3.54% | growth inhibition [2] 4.04% | viability increase [3] -0.3% | viability [4] 95.1% | viability [5] 90.2% | inhibition [6] 0.335% | RAM network inhibition [7] 1.5%

Nc1nc2n(n1)C(c1ccco1)CC(c1ccc(F)cc1)N2 (configuration not stated)
inactive: growth inhibition [1] -0.245% | growth inhibition [2] 11.6% | viability increase [3] 1.69% | viability [4] 98.4% | viability [5] 101% | inhibition [6] 0.45% | RAM network inhibition [7] 4.49%

CCc1noc2c1/C(=N\O)CC(c1ccccc1)C2 (configuration not stated)
inactive: growth inhibition [1] 0.555% | growth inhibition [2] 4.22% | viability increase [3] 2.87% | viability [4] 83.3% | viability [5] 84.8% | inhibition [6] 1.78% | RAM network inhibition [7] -1.18%

COc1cccc(CNC(=O)CN(c2cc(C)cc(C)c2)S(=O)(=O)c2c(C)noc2C)c1
inactive: growth inhibition [1] -6.25% | growth inhibition [2] -3.9% | viability increase [3] -2.41% | viability [4] 90.3% | viability [5] 90.4% | inhibition [6] 1.34% | RAM network inhibition [7] 7.12%

Cc1ccc(CSc2nc3c(c(=O)[nH]c(=O)n3C)n2CCC(C)C)cc1
inactive: growth inhibition [1] -2.01% | growth inhibition [2] -11.3% | viability increase [3] -7.6% | viability [4] 53.1% | viability [5] 51.2% | inhibition [6] 4.83% | RAM network inhibition [7] 7.58%
